Experimental findings from PMC3685236 (International Journal of Molecular Sciences, 2007) are described below.

What all share (assay type): cell-based
In experiment [1] the test system is HeLa cells. The experiment is described as follows: Antiproliferative activity, Kenacid Blue R dye binding cell survival, HeLa. The settings on record: Homo sapiens. The essentials: (§1)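 Adherent cells seeded at 2,000/well (HeLa, Fem-X) or 6,000/well (LS174); compounds added 20 h later at five double-diluted concentrations (20 mM DMSO stocks, final 0–300 μM). Continuous 72 h exposure, 37 °C, 5% CO2. PBS wash, methanol/acetic acid (3:1) fixation, 0.04% Coomassie R-250 staining, A570. Survival % vs medium-only control after cell-free blank subtraction; IC50 read from survival–concentration plot.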

For experiment [2], the system named is Fem-X cells. The experiment is described as follows: Antiproliferative activity, Kenacid Blue R dye binding cell survival, Fem-X. Conditions: Homo sapiens, 72 h, read-out: IC50 (μM) Fem-X. The essentials: as §1
The subject of experiment [3] is K562 cells. The experiment is described as follows: Antiproliferative activity, Kenacid Blue R dye binding cell survival, K562. The settings on record: Homo sapiens, K562, 72 h, read-out: IC50 (μM) K562. The procedure, abridged:
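K562 suspension culture in RPMI 1640 with 10% heat-inactivated FBS, 3 mM glutamine, 25 mM Hepes, pH 7.2. Seeded 3,000 cells/well and dosed 2 h later at five double-diluted concentrations (final 0–300 μM, from DMSO stocks). Exposure was 72 h at 37 °C, 5% CO2. Total protein by Kenacid Blue R (Coomassie R-250) staining, A570, blank-corrected. IC50 taken from survival % vs concentration.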

The test system of experiment [4] is LS174 cells. The experiment is described as follows: Antiproliferative activity, Kenacid Blue R dye binding cell survival, LS174. Conditions: Homo sapiens, LS174, 72 h, read-out: IC50 (μM) LS174. The essentials:
as §1

In experiment [5] the test system is PBMC. Description: Cytotoxicity toward healthy peripheral blood mononuclear cells. The settings on record: Homo sapiens, 72 h, read-out: IC50 PBMC. The essentials:
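Unstimulated PBMC (no mitogen) were isolated from heparinized blood of two healthy donors by Lymphoprep gradient and washed three times in Haemaccel. Seeded at 150,000/well, then dosed 2 h later in triplicate at five final concentrations. After 72 h, cells were centrifuged (10 min, 2,000 rpm), fixed in methanol/acetic acid and stained with Kenacid Blue R, and A570 was read. Survival % vs medium control, cell-free blank subtracted.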

Where [6] appears, read: read-out: Obtained log(1/(IC50)) (converted).

Like-named read-outs stand apart in the source and are kept apart here.

Consider `CC(C)(C(=O)O)C(C)(O)c1ccc(-c2ccccc2)cc1` (stereo not shown) [Compound 1, 3-Hydroxy-2,2-dimethyl-3-(4-biphenylyl)butanoic acid], for which the IC50 in experiment [1] (72 h, read-out: IC50 (μM) HeLa) was 62.2 µM; in experiment [1] (setting [6]), 62.2 µM; in experiment [2], 205 µM; in experiment [3], 141 µM; in experiment [4], 154 µM; in experiment [5], above 300 µM.
Regarding `CC(C)(C(=O)O)C(O)(c1ccccc1)c1ccccc1` [Compound 2, 3-Hydroxy-2,2-dimethyl-3,3-diphenylpropanoic acid], the IC50 is 80.6 µM in experiment [1] (72 h, read-out: IC50 (μM) HeLa) and 80.5 µM in experiment [1] (setting [6]).
In the case of `CC(C(=O)O)C(O)c1ccccc1Cl` (stereo not shown) [Compound 3, 3-Hydroxy-2-methyl-3-(2-chlorophenyl)propanoic acid], the IC50 in experiment [1] (72 h, read-out: IC50 (μM) HeLa) is 97.2 µM; in experiment [1] (setting [6]), 97.3 µM; in experiment [2], 89 µM; in experiment [3] it was 92 µM; in experiment [4], 93 µM; in experiment [5], above 300 µM.
For `CC(O)(CC(=O)O)c1ccc(-c2ccccc2)cc1` (stereo not shown) [Compound 4, 3-Hydroxy-3-(4-biphenylyl)butanoic acid], the IC50 in experiment [1] (72 h, read-out: IC50 (μM) HeLa) is 98.7 µM; in experiment [1] (setting [6]) it was 98.6 µM; in experiment [2], above 200 µM; in experiment [3], above 200 µM; in experiment [4], above 200 µM; in experiment [5], above 300 µM.
In the case of `CC(C(=O)O)C(O)(c1ccccc1)c1ccccc1` (stereo not shown) [Compound 6, 3-Hydroxy-2-methyl-3,3-diphenylpropanoic acid], the IC50 in experiment [1] (72 h, read-out: IC50 (μM) HeLa) is 99.4 µM; in experiment [1] (setting [6]), 99.3 µM.
As for `CC(C)(C(=O)O)C(O)c1ccc(Cl)cc1` (stereo not shown) [Compound 7, 3-Hydroxy-2,2-dimethyl-3-(4-chlorophenyl)propanoic acid], the IC50 in experiment [1] (72 h, read-out: IC50 (μM) HeLa) was 106 µM; in experiment [1] (setting [6]), 106 µM; in experiment [2] it was above 200 µM; in experiment [3] it was above 200 µM; in experiment [4] it was above 200 µM; in experiment [5], above 300 µM.
Consider `O=C(O)CC(O)c1ccccc1Cl` (stereo not shown) [Compound 8, 3-Hydroxy-3-(2-chlorophenyl)propanoic acid], for which the IC50 in experiment [1] (72 h, read-out: IC50 (μM) HeLa) is 118 µM; in experiment [1] (setting [6]) it was 118 µM; in experiment [2], above 200 µM; in experiment [3], above 200 µM; in experiment [4], above 200 µM.
As to `CC(C)(C(=O)O)C(C)(O)c1ccccc1` (stereo not shown) [Compound 11, 3-Hydroxy-2,2-dimethyl-3-phenylbutanoic acid], the IC50 in experiment [1] (72 h, read-out: IC50 (μM) HeLa) was 133 µM; in experiment [1] (setting [6]), 133 µM; in experiment [5], above 300 µM.
For the compound `CC(C)Cc1ccc(C(C)(O)CC(=O)O)cc1` (stereo not shown) [Compound 12, 3-Hydroxy-3(4-isobutylphenyl)butanoic acid], the IC50 in experiment [1] (72 h, read-out: IC50 (μM) HeLa) is 151 µM; in experiment [1] (setting [6]) it was 151 µM; in experiment [2], above 200 µM; in experiment [3], above 200 µM; in experiment [4], above 200 µM; in experiment [5] it was above 300 µM.
Regarding `CC(C)(C(=O)O)C(O)c1ccccc1` (stereo not shown) [Compound 13, 3-Hydroxy-2,2-dimethyl-3-phenylpropanoic acid], the IC50 was 165 µM in experiment [1] (72 h, read-out: IC50 (μM) HeLa) and 165 µM in experiment [1] (setting [6]).
Take `O=C(O)CC(O)(c1ccccc1)c1ccccc1` [Compound 14, 3-Hydroxy-3,3-diphenylpropanoic acid]: the IC50 in experiment [1] (72 h, read-out: IC50 (μM) HeLa) was 183 µM; in experiment [1] (setting [6]), 182 µM.
